Data set [1] in a line: Clearance in Wistar-Han rat Liver microsomes at 1 uM measured for 2 to 90 mins by LC-MS/MS. In kind it is ADME, Microsome. The settings on record: time 2-90 min. For orientation: Liver microsomes are vesicles of endoplasmic reticulum, rich in cytochrome P450 enzymes.
Data set [2] in a line: Clearance in Wistar-Han rat hepatocytes at 1 uM measured for 2 to 90 mins by LC-MS/MS. Format: ADME, cell-based, Hepatocyte. The conditions noted are these: 1 µM, time 2-90 min.
Data set [3] in a line: Half life in Wistar-Han rat blood at 0.3 to 0.5 mg/kg, iv measured upto 24 hrs by HPLC with LC-MS/MS. In kind it is ADME, organism-based. The conditions noted are these: dose 0.3-0.5 mg/kg.
Data set [4] has as its system MOLM-13. Kind of data set: Antitumor activity against human MOLM-13 cells xenografted in AML mouse model assessed as tumor volume by measuring T/C ratio at 15 mg/kg, iv qd. Format: functional. A digest of the protocol:
(§1)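 Nude mouse MOLM-13 AML xenograft. Compound dosed iv on the stated schedule, starting 5 days after tumor cell inoculation. Tumor volumes were followed. T/C ratio was taken from mean tumor volumes at the time point when the vehicle group was sacrificed, with significance tested against vehicle controls.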
(In xenograft studies the graft and the host belong to different species.)

In data set [5] the test system is MOLM-13. Kind of data set: Antitumor activity against human MOLM-13 cells xenografted in AML mouse model assessed as tumor volume by measuring T/C ratio at 65 mg/kg, iv administered once in 5 days. The conditions noted are these: time 5 day. Format: functional. Put shortly:
as §1

A short description of data set [6]: Clearance in Wistar-Han rat blood at 0.3 to 0.5 mg/kg, iv measured upto 24 hrs by HPLC with LC-MS/MS. In kind it is ADME, organism-based. The settings on record: dose 0.3-0.5 mg/kg.
The nature of data set [7]: Volume of distribution at steady state in Wistar-Han rat blood at 0.3 to 0.5 mg/kg, iv measured upto 24 hrs by HPLC with LC-MS/MS. In kind it is ADME, organism-based. The conditions noted are these: dose 0.3-0.5 mg/kg, read-out: Vdss.
Data set [8] relates to MOLM-13. Kind of data set: Antitumor activity against human MOLM-13 cells xenografted in AML mouse model assessed as tumor volume by measuring T/C ratio at 35 mg/kg, iv administered once in 3 days. In kind it is functional. The conditions noted are these: time 3 day. A digest of the protocol: as §1
Data set [9] in a line: Apparent permeability of the compound across apical side to basolateral side in human CaCo-2 cells at 2 uM incubated for 2 hrs. Format: ADME, cell-based. A digest of the protocol:
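Caco-2 monolayers with TEER of at least 400 Ω·cm². Compound (predissolved in DMSO) added apically or basolaterally at a final 2 μM and incubated 2 h at 37 °C, in triplicate. Both compartments were sampled before and after, MeOH-precipitated and analysed by LC–MS/MS. Papp = (Vr/P0)(1/S)(P2/t).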

The nature of data set [10]: Aqueous solubility of the compound at pH 4 for 24 hrs by HPLC-MS/MS. Format: physicochemical.

As a reminder, the half-life is the time in which the quantity being followed falls by half. Lower therefore signals fast loss. For orientation: clearance means the volume of plasma or blood freed of the substance per unit of time. Higher therefore signals efficient removal. In general, Papp A→B refers to the apparent permeability from the apical to the basolateral side of a cell layer. What is called solubility is the dissolved amount per volume that the medium holds. A high value points to a readily soluble substance.

Converted amounts (≈) assume the structure as drawn.

Regarding `COc1cc(F)ccc1-c1nc(Nc2cc(F)cc(CS(C)(=N)=O)c2)ncc1F` (stereo in doubt), the figures for the CLH in [1] and in data set [2] were 1.6 L/h/kg and 1.9 L/h/kg, respectively. The compound also showed a half-life in data set [3] of 1 h. The T/C in the data set with MOLM-13 [4] is given as 0.26; in the data set with MOLM-13 [5], 0.34; with MOLM-13 [8], 0.26. In data set [6], this compound gave a clearance of 1.3 L/h/kg. Moreover, in [7], the Vd turned out to be 1.6 L/kg. In addition, the apical-to-basolateral permeability (Papp A→B) at 2 h, 2 µM in [9] was found to be 168 nm/s. This compound returned a solubility at 24 h in data set [10] of 0.03 mg/mL (≈ 71 µM).

For the origin of these results see ChEMBL document CHEMBL5036331 (J Med Chem, 2021).
